Results: publication PMC9586281 (Proceedings of the National Academy of Sciences of the …, 2022)

What was measured:
[1] = test system: FOXP3:NFAT; conditions: cited from earlier work
[2] = required plasmid transfection for cellular introduction; cited from earlier work
[3] = molecular target: T1, LZCC FOXP3 (T182-M337) (Homo sapiens, UniProt Q9BZS1); experiment: Fluorescence polarization analysis; format: binding; conditions: FPA, 50 nM FITC-labeled peptide, 1× PBS pH 8, 1-15 min room temperature
T1 sequence (Q9BZS1 182-336 limits assumed): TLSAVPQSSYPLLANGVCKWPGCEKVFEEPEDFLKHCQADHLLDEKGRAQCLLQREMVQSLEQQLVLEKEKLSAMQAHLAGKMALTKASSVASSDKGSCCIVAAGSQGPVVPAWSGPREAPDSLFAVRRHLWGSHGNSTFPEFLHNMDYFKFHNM
In short: (§1)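 Solution-phase fluorescence polarization using recombinant truncated FOXP3 as the binding partner. Equilibrium binding constants were determined for stapled peptides and for their native unstapled peptide controls.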

[4] = molecular target: T2, ΔN FOXP3 (T182-P431) (Homo sapiens, UniProt Q9BZS1); experiment: Fluorescence polarization analysis; format: binding; conditions: FPA, 50 nM FITC-labeled peptide, 1× PBS pH 8, 1-15 min room temperature
T2 sequence (Q9BZS1 182-431): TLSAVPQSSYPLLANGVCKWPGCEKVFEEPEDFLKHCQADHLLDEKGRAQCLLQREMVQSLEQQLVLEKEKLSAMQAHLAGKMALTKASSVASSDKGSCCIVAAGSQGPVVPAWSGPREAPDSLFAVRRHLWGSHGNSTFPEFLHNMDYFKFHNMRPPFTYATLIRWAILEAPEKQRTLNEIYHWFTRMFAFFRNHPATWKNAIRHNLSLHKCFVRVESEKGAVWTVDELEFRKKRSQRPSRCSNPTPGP
In short: as §1

[5] = test system: Treg cell-mediated suppression of Tcon cell proliferation; experiment: Ex vivo suppression assay; format: cell-based, mice; conditions: Treg cells pretreated with peptide, 72 h coculture with Tcon cells

Substance | Inhibition of FOXP3:NFAT [1] | Cell permeability [2] | KD, LZCC FOXP3 [3] | KD, ΔN FOXP3 [4] | Inhibition of Treg cell-mediated suppression of target proliferation [5]
FOXP3 393–403: nonstructured peptide spanning a loop domain and the Wing1 region of the FKH domain of FOXP3 (KCFVRVESEKG; UniProt Q9BZS1 393-403, looked up, fragment) | partially inhibit FOXP3:NFAT | not cell permeable |  |  | 
FOXP3(229-259): native, unstapled peptide control of hFOXP3 residues 229-259 (RAQCLLQREMVQSLEQQLVLEKEKLSAMQAH; UniProt Q9BZS1 229-259, looked up, fragment) |  |  | no binding | no binding | no ability to prevent Treg cell–mediated suppression of Tcon cell proliferation
